Experimental data reported in ChEMBL document CHEMBL1132196, “Synthesis, biochemical evaluation, and classical and three-dimensional quantitative structure-activity relationship studies of 7-substituted-1,2,3,4-tetrahydroisoquinolines and their relative affinities toward phenylethanolamine N-methyltransferase and the alpha2-adrenoceptor” (J Med Chem, 1999).

Key:
[1] = target: T1, Phenylethanolamine N-methyltransferase (Bos taurus, UniProt P10938); experiment: In vitro inhibitory activity against bovine adrenal phenylethanolamine N-methyl-transferase (PNMT)
T1 sequence (P10938 whole entry): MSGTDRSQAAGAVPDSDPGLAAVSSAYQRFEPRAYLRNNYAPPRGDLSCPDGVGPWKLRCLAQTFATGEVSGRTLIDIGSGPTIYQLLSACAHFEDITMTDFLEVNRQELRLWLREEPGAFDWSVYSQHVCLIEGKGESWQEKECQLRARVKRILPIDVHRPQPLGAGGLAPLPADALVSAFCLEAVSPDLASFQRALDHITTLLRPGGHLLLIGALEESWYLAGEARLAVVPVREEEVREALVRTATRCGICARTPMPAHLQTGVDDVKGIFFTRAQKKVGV

Bos taurus = species: Bos taurus; experiment: Binding selectivity against PNMT and alpha-2-adrenoceptors, measured as a ratio of respective in vitro Ki's.
[2] = target: T1, Phenylethanolamine N-methyltransferase; experiment: In vitro inhibitory activity against bovine adrenal phenylethanolamine N-methyltransferase(PNMT)
[3] = target: T2, Adrenergic receptor alpha-2 (Rattus norvegicus, UniProt P22086+P19328+P22909); experiment: In vitro inhibitory activity against Alpha-2 adrenergic receptor using [3H]clonidine as radioligand in male Sprague-Dawley rats; format: protein assay
T2 sequence (P22086 whole entry): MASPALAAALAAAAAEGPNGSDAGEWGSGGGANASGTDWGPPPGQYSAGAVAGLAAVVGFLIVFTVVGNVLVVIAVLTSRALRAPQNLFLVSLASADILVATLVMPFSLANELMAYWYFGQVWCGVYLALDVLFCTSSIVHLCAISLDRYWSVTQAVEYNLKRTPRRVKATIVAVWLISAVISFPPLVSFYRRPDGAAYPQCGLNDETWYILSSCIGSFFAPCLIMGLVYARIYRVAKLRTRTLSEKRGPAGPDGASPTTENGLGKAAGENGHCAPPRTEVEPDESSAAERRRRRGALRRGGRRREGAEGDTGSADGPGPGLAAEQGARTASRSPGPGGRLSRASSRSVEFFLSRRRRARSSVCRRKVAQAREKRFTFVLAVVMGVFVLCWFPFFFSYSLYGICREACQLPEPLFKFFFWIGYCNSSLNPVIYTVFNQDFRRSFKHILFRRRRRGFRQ
T2 sequence (P19328 whole entry): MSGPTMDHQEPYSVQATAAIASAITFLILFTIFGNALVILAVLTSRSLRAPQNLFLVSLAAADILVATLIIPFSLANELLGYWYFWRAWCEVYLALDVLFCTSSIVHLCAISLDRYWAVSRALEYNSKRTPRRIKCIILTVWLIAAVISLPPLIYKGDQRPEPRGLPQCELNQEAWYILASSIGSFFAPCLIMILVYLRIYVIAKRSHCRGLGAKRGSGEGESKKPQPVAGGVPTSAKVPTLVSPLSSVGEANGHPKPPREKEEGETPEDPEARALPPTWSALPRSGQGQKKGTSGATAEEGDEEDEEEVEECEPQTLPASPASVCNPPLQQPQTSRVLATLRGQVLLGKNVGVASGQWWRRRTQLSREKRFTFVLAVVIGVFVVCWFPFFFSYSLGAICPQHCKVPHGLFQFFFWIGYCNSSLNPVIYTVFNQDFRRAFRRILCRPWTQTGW
T2 sequence (P22909 whole entry): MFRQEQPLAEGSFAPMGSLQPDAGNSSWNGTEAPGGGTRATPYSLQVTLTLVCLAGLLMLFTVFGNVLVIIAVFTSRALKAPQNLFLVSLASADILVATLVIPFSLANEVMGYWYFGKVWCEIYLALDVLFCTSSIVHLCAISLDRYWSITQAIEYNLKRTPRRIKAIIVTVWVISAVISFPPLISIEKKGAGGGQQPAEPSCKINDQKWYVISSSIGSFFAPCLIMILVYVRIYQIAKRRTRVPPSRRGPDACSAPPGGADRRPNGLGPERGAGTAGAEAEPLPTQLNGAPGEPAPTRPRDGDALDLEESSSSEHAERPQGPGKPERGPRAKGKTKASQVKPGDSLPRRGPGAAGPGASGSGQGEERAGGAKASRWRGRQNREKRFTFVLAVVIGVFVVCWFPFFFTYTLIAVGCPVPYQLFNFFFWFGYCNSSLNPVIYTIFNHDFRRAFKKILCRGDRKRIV
Summary of the method: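 Rat cerebral cortex (male Sprague–Dawley) homogenised in ice-cold 50 mM Tris/HCl pH 7.7, washed by three 50 000g spins, resuspended in 200 volumes. [3H]clonidine 4.0 nM final, 25 °C for 30 min, filtration, scintillation counting. Nonspecific binding with 2 μM phentolamine. Quadruplicate, five concentrations over 16-fold range. IC50 by log-probit; Ki = IC50/(1+[clonidine]/KD).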

Row | Structure (SMILES) | Ki [1] [µM] | Selectivity (Bos taurus) | Ki [2] [µM] | Ki [3] [µM]
1 | NCc1ccc2c(c1)CNCC2 | 1900 | 0.0063 |  | 
2 | COc1ccc2c(c1)CNCC2 | 21 | 0.022 |  | 
3 | CC(=O)c1ccc2c(c1)CNCC2 | 4.9 | 1.2 |  | 
4 | O=C(O)c1ccc2c(c1)CNCC2 | 470 | 1 |  | 
5 | O=S(=O)(Nc1ccc(Cl)cc1)c1ccc2c(c1)CNCC2 |  | 2.4 |  | 
6 | O=S(=O)(c1ccc2c(c1)CNCC2)C(Cl)(Cl)Cl |  |  | 1.3 | 
7 | OCc1ccc2c(c1)CNCC2 | 11 | 0.21 |  | 
8 | CS(=O)(=O)N(c1ccc2c(c1)CNCC2)S(C)(=O)=O | ~4500 | 0.042 |  | 
9 | CS(=O)(=O)c1ccc2c(c1)CNCC2 | 1.3 | 120 |  | 160
10 | Nc1ccc2c(c1)CNCC2 | 27 | 0.11 |  | 
11 | N#Cc1ccc2c(c1)CNCC2 | 1.4 | 5.2 |  | 
12 | O=[N+]([O-])c1ccc2c(c1)CNCC2 | 0.41 | 10 |  | 
13 | CS(=O)(=O)Nc1ccc2c(c1)CNCC2 |  | 0.23 |  | 
14 | CS(=O)(=O)NCc1ccc2c(c1)CNCC2 |  | 0.055 |  | 
15 | O=S(=O)(c1ccccc1)c1ccc2c(c1)CNCC2 | 14 | 1.5 |  | 21
16 | COC(=O)c1ccc2c(c1)CNCC2 | 6.7 | 0.68 |  | 
17 | Brc1ccc2c(c1)CNCC2 |  |  | 0.29 | 
18 | NS(=O)(=O)c1ccc2c(c1)CNCC2 |  | 180 |  | 
19 | O=C(c1ccccc1)c1ccc2c(c1)CNCC2 | 2.9 | 9.3 |  | 
20 | Oc1ccc2c(c1)CNCC2 |  | 0.85 |  | 
21 | C=CCS(=O)(=O)c1ccc2c(c1)CNCC2 | 9.8 | 9.7 |  | 
22 | C[S+]([O-])c1ccc2c(c1)CNCC2 (configuration not stated) | 45 | 1.1 |  | 51
23 | O=C(c1ccc2c(c1)CNCC2)C(F)(F)F | 5.7 | 5.6 |  | 
24 | NC(=O)c1ccc2c(c1)CNCC2 | 64 | 0.36 |  | 
25 | CC(=O)Nc1ccc2c(c1)CNCC2 | 190 | 0.48 |  | 9.1
